ChEMBL document CHEMBL1641520, “Design, synthesis, and biological evaluation of novel water-soluble N-mustards as potential anticancer agents” (Bioorg Med Chem, 2011)
Activity calls are given as the source filed them. The calls are words filed in the database; no cut-off is given here.

Experiments:
U-87MG ATCC = assay: Anticancer activity against human U87MG cells xenografted in athymic mouse assessed as tumor suppression at 30 mg/kg, iv Q2D for 6 days; format: functional, organism-based; parameters: dose 30 mg/kg
Procedure, shortened: (§1)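 Athymic nu/nu nude mice (male, ≥6 weeks, 20–24 g) carrying human tumor xenografts; dosing iv via tail vein, Q2D, in vehicle of DMSO/Tween 80/saline (50:40:160 µL). Dose level is the maximal tolerated dose determined beforehand. Tumor volume by caliper (length × width × height or width). Body weight taken as total minus tumor weight (1 mm³ = 1 mg). n = 4–5 mice.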

CCRF-CEM [1] = assay: Cytotoxicity against human CCRF-CEM cells after 72 hrs by XTT assay; format: functional, cell-based
Procedure, shortened: (§2)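 CCRF-CEM leukemia cells and their taxol- or vinblastine-resistant sublines given compound for 72 h. XTT read-out: after phenazine methosulfate–XTT, 6 h at 37 °C, absorbance at 450 and 630 nm. IC50 from median-effect analysis of dose-effect data at six or seven concentrations.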

MX1 [2] = assay: Cytotoxicity against human MX1 cells after 72 hrs by SRB assay; format: functional, cell-based; conditions: MX1, 72 h
Procedure, shortened: (§3)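 MX-1 breast and HCT-116 colon carcinoma cells exposed to compound for 72 h; growth measured by sulforhodamine B assay. IC50 from median-effect analysis of dose-effect data at six or seven concentrations.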

[3] = Cell cycle arrest in human H1299 cells assessed as accumulation at G2/M phase at 5 uM after 24 hrs by propidium iodide staining-based flow cytometry; format: functional; conditions: NCI-H1299
Procedure, shortened: (§4)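 H1299 non-small cell lung carcinoma cells exposed to compound for 24 h. Attached cells trypsinized, PBS-washed, fixed in ice-cold 70% ethanol for 30 min. Stained with 4 µg/ml propidium iodide in PBS with 1% Triton X-100 and 0.1 mg/ml RNase A. Analyzed by flow cytometry; phase percentages taken from DNA histograms.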

Nucleic Acid = assay: Binding affinity to Escherichia coli plasmid EGFP-N1 DNA at 1 to 10 uM after 22 hrs by alkaline agarose gel shift assay; format: nucleic-acid assay
Procedure, shortened: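 Purified pEGFP-N1 plasmid DNA (1500 ng) incubated with compound (1–20 µM) in 3 mM NaCl/1 mM sodium phosphate pH 7.4/1 mM EDTA for 2 h at 37 °C. Linearized with BamHI, ethanol-precipitated, denatured in 0.5 N NaOH-10 mM EDTA. Run on 0.8% alkaline agarose gel at 4 °C, 18 V for 22 h. Ethidium bromide stain; cross-linked double-stranded DNA scored against single-stranded DNA.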

[4] = Cell cycle arrest in human H1299 cells assessed as accumulation at G1 phase at 2.5 uM after 24 hrs by propidium iodide staining-based flow cytometry; format: functional; conditions: NCI-H1299; procedure, shortened: as §4
[5] = Cell cycle arrest in human H1299 cells assessed as accumulation at S phase at 2.5 uM after 24 hrs by propidium iodide staining-based flow cytometry; format: functional; conditions: NCI-H1299; procedure, shortened: as §4
MCF7 = assay: Cytotoxicity against human MCF7 cells after 72 hrs by alamar blue assay; format: functional, cell-based; conditions: MCF7, 72 h
Procedure, shortened: (§5)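 H1299, PC3, CL1-0, CL1-5 and MCF-7 cells exposed to compound for 72 h. Alamar blue added, then 6 h at 37 °C; absorbance at 570 and 600 nm. IC50 from median-effect analysis of dose-effect data at six or seven concentrations.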

HCT-116 [6] = assay: Cytotoxicity against human HCT116 cells after 72 hrs by SRB assay; format: functional, cell-based; conditions: HCT-116, 72 h; procedure, shortened: as §3
CCRF-CEM [7] = assay: Cytotoxicity against vinblastine-resistant human CCRF-CEM cells after 72 hrs by XTT assay; format: functional, cell-based; procedure, shortened: as §2
PC-3 [8] = assay: Anticancer activity against human PC3 cells xenografted in athymic mouse assessed as tumor suppression at 40 mg/kg, iv Q2D for 3 days; format: functional; conditions: PC-3, 72 h; procedure, shortened: as §1
PC-3 [9] = assay: Cytotoxicity against human PC3 cells after 72 hrs by alamar blue assay; format: functional, cell-based; conditions: PC-3, 72 h; procedure, shortened: as §5
[10] = Cell cycle arrest in human H1299 cells assessed as accumulation at S phase at 5 uM after 24 hrs by propidium iodide staining-based flow cytometry; format: functional; conditions: NCI-H1299; procedure, shortened: as §4
[11] = Cell cycle arrest in human H1299 cells assessed as accumulation at S phase at 10 uM after 24 hrs by propidium iodide staining-based flow cytometry; format: functional; conditions: NCI-H1299; procedure, shortened: as §4
[12] = Cytotoxicity against human CL1-0 cells after 72 hrs by alamar blue assay; format: functional, cell-based; conditions: CL1-0, 72 h; procedure, shortened: as §5
CCRF-CEM [13] = assay: Cytotoxicity against taxol-resistant human CCRF-CEM cells after 72 hrs by XTT assay; format: functional, cell-based; procedure, shortened: as §2
CCRF-CEM [14] = assay: Selectivity ratio of IC50 for vinblastine-resistant human CCRF-CEM cells to IC50 for human CCRF-CEM cells; format: functional
[15] = Cell cycle arrest in human H1299 cells assessed as accumulation at G2/M phase at 2.5 uM after 24 hrs by propidium iodide staining-based flow cytometry; format: functional; conditions: NCI-H1299; procedure, shortened: as §4
[16] = Cell cycle arrest in human H1299 cells assessed as accumulation at sub-G1 phase at 5 uM after 24 hrs by propidium iodide staining-based flow cytometry; format: functional; conditions: NCI-H1299; procedure, shortened: as §4
[17] = Cell cycle arrest in human H1299 cells assessed as accumulation at sub-G1 phase at 2.5 uM after 24 hrs by propidium iodide staining-based flow cytometry; format: functional; conditions: NCI-H1299; procedure, shortened: as §4
[18] = Cell cycle arrest in human H1299 cells assessed as accumulation at G1 phase at 5 uM after 24 hrs by propidium iodide staining-based flow cytometry; format: functional; conditions: NCI-H1299; procedure, shortened: as §4
[19] = Cell cycle arrest in human H1299 cells assessed as accumulation at sub-G1 phase at 10 uM after 24 hrs by propidium iodide staining-based flow cytometry; format: functional; conditions: NCI-H1299; procedure, shortened: as §4
[20] = Mean residence time in Sprague-Dawley rat at 1 mg/kg, iv by LC-MS/MS analysis; format: ADME, organism-based; parameters: dose 1 mg/kg, route intravenous; conditions: in vivo
[21] = Steady state clearance in Sprague-Dawley rat at 1 mg/kg, iv up to 24 hrs by LC-MS/MS analysis; format: ADME, organism-based; parameters: dose 1 mg/kg, route intravenous; conditions: in vivo, read-out: CLss
[22] = Cell cycle arrest in human H1299 cells assessed as accumulation at G2/M phase at 10 uM after 24 hrs by propidium iodide staining-based flow cytometry; format: functional; conditions: NCI-H1299; procedure, shortened: as §4
[23] = Cell cycle arrest in human H1299 cells assessed as accumulation at G1 phase at 10 uM after 24 hrs by propidium iodide staining-based flow cytometry; format: functional; conditions: NCI-H1299; procedure, shortened: as §4
CCRF-CEM [24] = assay: Selectivity ratio of IC50 for taxol-resistant human CCRF-CEM cells to IC50 for human CCRF-CEM cells; format: functional
MX1 [25] = assay: Anticancer activity against human MX1 cells xenografted in athymic mouse assessed as complete tumor remission at 30 mg/kg, iv Q2D for 5 days measured after 70 days of tumor implantation; format: functional, organism-based; parameters: dose 30 mg/kg; procedure, shortened: as §1
[26] = Cytotoxicity against human CL1-5 cells after 72 hrs by alamar blue assay; format: functional, cell-based; conditions: CL1-5, 72 h; procedure, shortened: as §5
HCT-116 [27] = assay: Anticancer activity against human HCT116 cells xenografted in athymic mouse assessed as tumor suppression at 30 mg/kg, iv Q2D for 5 days; format: functional; conditions: HCT-116, 120 h; procedure, shortened: as §1
PC-3 [28] = assay: Anticancer activity against human PC3 cells xenografted in athymic mouse assessed as tumor suppression at 30 mg/kg, iv Q2D for 4 days; format: functional; conditions: PC-3, 96 h; procedure, shortened: as §1
[29] = Cytotoxicity against human H1299 cells after 72 hrs by alamar blue assay; format: functional, cell-based; conditions: NCI-H1299, 72 h; procedure, shortened: as §5

CN(C)CCNC(=O)c1cccc(NC(=O)Nc2ccc(N(CCCl)CCCl)cc2)c1.Cl
inhibition (U-87MG ATCC): Active
IC50 (CCRF-CEM [1]): 130 nM
IC50 (MX1 [2]): 570 nM
Activity [3]: 60.8%
Activity (Nucleic Acid): Active
Activity [4]: 2.3%
Activity [5]: 1.8%
IC50 (MCF7): 630 nM
IC50 (HCT-116 [6]): 690 nM
IC50 (CCRF-CEM [7]): 800 nM
inhibition in vivo at 40 mg/kg (PC-3 [8]): > 99%
IC50 (PC-3 [9]): 1880 nM
Activity [10]: 8.8%
Activity [11]: 5.2%
IC50 [12]: 14600 nM
IC50 (CCRF-CEM [13]): 1220 nM
Ratio IC50 (CCRF-CEM [14]): 6.2
Activity [15]: 55.9%
Activity [16]: 19.7%
Activity [17]: 20%
Activity [18]: 10.7%
Activity [19]: 26%
MRT [20]: 6.6 min
clearance [21]: 18 mL/min/kg
Activity [22]: 62.3%
Activity [23]: 6.5%
Ratio IC50 (CCRF-CEM [24]): 9.4
inhibition (MX1 [25]): Active
IC50 [26]: 6080 nM
inhibition in vivo at 30 mg/kg (HCT-116 [27]): > 95%
inhibition in vivo at 30 mg/kg (PC-3 [28]): > 99%
IC50 [29]: 10400 nM
